For 43 compounds, inhibition, IC50 and Activity results are on record in ChEMBL document CHEMBL5532688, “Carltonine-derived compounds for targeted butyrylcholinesterase inhibition” (RSC Med Chem, 2024).

pIC50: −log10 of the molar value. Calls of active or inactive are those of the source. No cut-off for these calls is given here. Bounds are passed on as bounds.

The target in assay [1] is T1, Acetylcholinesterase (Homo sapiens, UniProt P22303). The assay is described as follows: Inhibition of human AChE using acetylthiocholine iodide as substrate at 10 uM incubated for 1 mins by spectrophotometric Ellman's method. An outline of the steps: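 Recombinant human AChE, modified Ellman assay; compound in DMSO (single 10 μM screen) preincubated 5 min with enzyme and 5 mM DTNB in pH 7.4 phosphate buffer. […] Triplicate.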
(In general: Ellman's reagent forms a yellow product with free thiols.)

Assay [2] concerns the target T2, Cholinesterase (Homo sapiens, UniProt P06276). Put plainly: Inhibition of human BChE using butyrylthiocholine iodide as substrate incubated for 1 mins by spectrophotometric Ellman's method.
Assay [3] has as its target T1, Acetylcholinesterase. The assay is described as follows: Inhibition of human AChE using acetylthiocholine iodide as substrate incubated for 1 mins by spectrophotometric Ellman's method. An outline of the steps: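 Modified Ellman assay on recombinant human AChE (acetylthiocholine) or human BChE (butyrylthiocholine). Enzyme, 5 mM DTNB and DMSO compound dilutions at several concentrations preincubated 5 min in pH 7.4 phosphate buffer. Reaction started with 10 mM substrate, ΔA read at 412 nm for 1 min. IC50 is the mean ± SEM of three independent runs, each in triplicate.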

Assay [4] has as its target T2, Cholinesterase. The assay is described as follows: Reversible binding affinity to human BChE using butyrylthiocholine iodide as substrate assessed as reduction in Km at 0.445 to 1.400 micromol/L preincubated for 5 min followed by substrate addition and measured after 1 mins by Lineweaver-Burk plot analysis. The settings on record: dose 0.445-1.4 µmol/L, time 6.0 min. An outline of the steps:
(§1)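 Recombinant human BChE at final activity 0.002 U/μL in phosphate buffer. […] Km, Vmax, Ki and Ki' came from nonlinear regression of velocity curves. Lineweaver–Burk plots were drawn by linear regression.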

Assay [5] concerns the target T2, Cholinesterase. The assay is described as follows: Reversible binding affinity to human BChE using butyrylthiocholine iodide as substrate assessed as reduction in Vmax at 0.445 to 1.400 micromol/L preincubated for 5 min followed by substrate addition and measured after 1 mins by Lineweaver-Burk plot analysis. The settings on record: dose 0.445-1.4 µmol/L, time 6.0 min. An outline of the steps: as §1

T2 sequence (P06276 whole entry): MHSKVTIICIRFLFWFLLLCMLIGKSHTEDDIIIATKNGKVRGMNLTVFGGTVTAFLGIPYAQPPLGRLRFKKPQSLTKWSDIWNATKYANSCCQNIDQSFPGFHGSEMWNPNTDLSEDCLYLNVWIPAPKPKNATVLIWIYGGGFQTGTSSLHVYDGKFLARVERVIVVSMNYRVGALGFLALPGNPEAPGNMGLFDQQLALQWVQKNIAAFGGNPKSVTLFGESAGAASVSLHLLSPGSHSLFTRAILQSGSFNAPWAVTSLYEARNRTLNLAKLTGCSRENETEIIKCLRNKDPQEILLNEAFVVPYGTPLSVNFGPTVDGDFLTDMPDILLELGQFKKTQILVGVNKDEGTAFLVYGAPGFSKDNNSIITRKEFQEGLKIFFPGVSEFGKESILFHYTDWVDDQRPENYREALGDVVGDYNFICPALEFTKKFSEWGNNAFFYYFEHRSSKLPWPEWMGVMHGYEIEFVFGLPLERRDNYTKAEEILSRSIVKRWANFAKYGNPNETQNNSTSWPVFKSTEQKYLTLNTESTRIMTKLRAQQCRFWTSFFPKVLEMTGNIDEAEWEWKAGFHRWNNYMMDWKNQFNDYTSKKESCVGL
T1 sequence (P22303 whole entry): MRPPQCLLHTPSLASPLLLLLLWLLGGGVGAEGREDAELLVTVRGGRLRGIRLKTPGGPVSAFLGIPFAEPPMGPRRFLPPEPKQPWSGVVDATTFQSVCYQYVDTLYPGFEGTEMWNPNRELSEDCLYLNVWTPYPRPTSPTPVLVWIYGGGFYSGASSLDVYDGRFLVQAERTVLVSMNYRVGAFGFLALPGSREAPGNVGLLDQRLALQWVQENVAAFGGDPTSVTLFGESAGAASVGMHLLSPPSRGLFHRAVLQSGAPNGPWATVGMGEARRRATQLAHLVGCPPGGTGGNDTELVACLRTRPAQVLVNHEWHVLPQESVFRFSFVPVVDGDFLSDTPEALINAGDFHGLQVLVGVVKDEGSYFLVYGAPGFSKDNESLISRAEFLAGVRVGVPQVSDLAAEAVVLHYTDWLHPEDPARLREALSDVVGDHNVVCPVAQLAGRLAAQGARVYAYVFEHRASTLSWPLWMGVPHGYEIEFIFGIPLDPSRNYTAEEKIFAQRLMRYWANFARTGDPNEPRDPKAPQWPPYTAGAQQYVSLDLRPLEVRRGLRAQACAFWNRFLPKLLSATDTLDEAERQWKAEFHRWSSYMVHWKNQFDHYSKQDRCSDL

As to `C=CCN(CCc1ccc(O)cc1)Cc1cccc(OCc2ccccc2)c1`, the inhibition result at Acetylcholinesterase [1] is “inactive”.
Same read-out and setting: next, `c1ccc(CCCCNCc2ccc(OCc3ccccc3)cc2)cc1`: “inactive”; `COc1ccc(CNCc2cccc(OCc3ccccc3)c2)cc1OC`: “inactive”.
On the same count and under the same terms, the same measure for `CCN(CCc1ccccc1)Cc1cccc(OCc2ccccc2)c1`: “inactive”.
The term pIC50 denotes the negative decadic logarithm of the IC50, by convention in mol/L. A high value points to a low IC50. On Cholinesterase [2], `C=CCOc1ccc(CCN(CC=C)Cc2ccc(OCc3ccccc3)c(OC)c2)cc1` showed a pIC50 of less than 5.00.
As for `CCCN(CCCc1ccccc1)Cc1ccc(OCc2ccccc2)cc1`, the inhibition entry at Acetylcholinesterase [1] was “inactive”.
Same read-out and setting: next, `CC(CCc1ccccc1)NCc1ccc(OCc2ccccc2)cc1` (stereo not given): “inactive”; `c1ccc(CNCc2cccc(OCc3ccccc3)c2)cc1`: “inactive”; `c1ccc(CCCNCc2cccc(OCc3ccccc3)c2)cc1`: “inactive”.
Still for that read-out and setting: the same measure for `c1ccc(CCCNCc2ccc(OCc3ccccc3)cc2)cc1`: “inactive”.
The same measure, in the same setting: the same measure for `C=CCOc1ccc(CCN(CC=C)Cc2cccc(OCc3ccccc3)c2)cc1`: “inactive”.
For `c1ccc(COc2ccc(CNCc3ccccn3)cc2)cc1`, at Acetylcholinesterase [1], the inhibition entry is “inactive”.
For the compound `C=CCOc1ccc(CCNCc2cccc(OCc3ccccc3)c2)cc1`, at Acetylcholinesterase [1], the inhibition result is “inactive”.
Same read-out and setting: the same measure for `C=CCN(CCc1ccccc1)Cc1cccc(OCc2ccccc2)c1`: “inactive”; for `COc1cccc(CCNCc2cccc(OCc3ccccc3)c2)c1`: “inactive”.
Still for that read-out and setting: the same measure for `CCCOc1ccc(CCN(CCC)Cc2ccc(OCc3ccccc3)cc2)cc1`: “inactive”; for `Oc1ccc(CCNCc2ccc(OCc3ccccc3)cc2)cc1`: “inactive”.
In the case of `COc1ccc(CCNCc2cccc(OCc3ccccc3)c2)cc1`, the inhibition entry at Acetylcholinesterase [1] was “inactive”.
In the case of `CCN(Cc1ccccc1)Cc1ccc(OCc2ccccc2)cc1`, the inhibition result on Acetylcholinesterase [1] was “inactive”.
Same read-out and setting: next, `CC(CNCc1cccc(OCc2ccccc2)c1)c1ccccc1` (stereo not given): “inactive”.
For `c1ccc(COc2ccc(CNCCc3ccccn3)cc2)cc1`, the inhibition entry on Acetylcholinesterase [1] is “inactive”.
Same read-out and setting: next, `CCCN(Cc1ccccc1)Cc1ccc(OCc2ccccc2)cc1`: “inactive”; `c1ccc(CCNCc2ccc(OCc3ccccc3)cc2)cc1`: “inactive”; `CCN(Cc1ccccc1)Cc1cccc(OCc2ccccc2)c1`: “inactive”.
Same read-out and setting: the same measure for `CCN(CCCc1ccccc1)Cc1cccc(OCc2ccccc2)c1`: “inactive”; for `COc1ccccc1CCNCc1ccc(OCc2ccccc2)cc1`: “inactive”; for `COc1ccc(CCNCc2ccc(OCc3ccccc3)cc2)cc1`: “inactive”.
Same read-out and setting: the same measure for `COc1ccccc1CCNCc1cccc(OCc2ccccc2)c1`: “inactive”.
As for `Clc1cccc(NCc2cccc(OCc3ccccc3)c2)c1`, the inhibition result on Acetylcholinesterase [1] was “inactive”.
The same measure, in the same setting: next, `CCN(Cc1ccc(OCc2ccccc2)cc1)C(C)CCc1ccccc1` (stereo not given): “inactive”; `CCCN(Cc1ccc(OCc2ccccc2)cc1)C(C)CCc1ccccc1` (stereo not given): “inactive”.
On the same count and under the same terms, next, `CCCN(CCCc1ccccc1)Cc1cccc(OCc2ccccc2)c1`: “inactive”.
Regarding `C=CCN(CCCc1ccccc1)Cc1cccc(OCc2ccccc2)c1`, on Acetylcholinesterase [1], the inhibition result was “inactive”.
Regarding `CN(CCc1ccc(O)cc1)Cc1cc2c(cc1-c1cccc3c1N(C)CC3)OCO2`, the pIC50 at Acetylcholinesterase [3] is less than 4.00.
For `c1ccc(CNCc2ccc(OCc3ccccc3)cc2)cc1`, the inhibition entry on Acetylcholinesterase [1] was “inactive”.
`C=CCN(Cc1ccccc1)Cc1cccc(OCc2ccccc2)c1`: the inhibition entry on Acetylcholinesterase [1] is “inactive”.
Take `CCCN(CCc1ccc(O)cc1)Cc1ccc(OCc2ccccc2)cc1`: the result at Cholinesterase [4] and at Cholinesterase [5] was Active. In addition, the inhibition result on Acetylcholinesterase [1] is “inactive”.
For `Clc1ccc(CCNCc2ccc(OCc3ccccc3)cc2)cc1`, the inhibition result at Acetylcholinesterase [1] was “inactive”.
On the same count and under the same terms, next, `Oc1ccc(CCNCc2cccc(OCc3ccccc3)c2)cc1`: “inactive”; `c1ccc(CCNCc2cccc(OCc3ccccc3)c2)cc1`: “inactive”; `CCCN(CCc1ccccc1)Cc1cccc(OCc2ccccc2)c1`: “inactive”.
Still for that read-out and setting: next, `CC(CNCc1ccc(OCc2ccccc2)cc1)c1ccccc1` (stereo not given): “inactive”.
Still for that read-out and setting: next, `COc1cccc(CCNCc2ccc(OCc3ccccc3)cc2)c1`: “inactive”.
